Data on 5 substances can be found in PMC2856757 (Journal of structural biology, 2010).

Common to all, as to assay type: physicochemical
A short description of data set [1]: Circular dichroism spectra. To be noted: 5°C; for [θ]222 Benign (mean residue ellipticity at 222 nm): CD, peptide 211μm to 265μm (0.2 mg/ml), 1 mm cell, average of 6 scans; for [θ]222 Benign (mean residue ellipticity at 222 nm) / [θ]222/[θ]208 Benign: benign buffer (100mM KCl, 50mM PO4, pH 7); for [θ]222/[θ]208 50% TFE / [θ]222/[θ]208 Benign: ratio of mean residue ellipticity at 222 nm and 208 nm; for [θ]222/[θ]208 50% TFE: 50/50 benign buffer/TFE (v/v). The procedure, abridged:
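Disulfide-bridged peptides (N-acetylated, C-amidated, N-terminal Cys-Gly-Gly, air-oxidised overnight at 4°C in 100mM ammonium bicarbonate pH 8.3). Stocks of 2mg/mL in benign buffer are diluted to 0.2 mg/ml in benign buffer or buffer with 50% TFE. Concentration is by amino acid analysis. Scans run 190–255 nm in 0.5 nm steps at 50 nm per minute. Ellipticity is converted to molar ellipticity using mean residue weight, path length and concentration.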

Data set [2] can be described thus: Thermal denaturation by circular dichroism spectroscopy at 222 nm. Conditions: CD at 222 nm, benign buffer (100mM KCl, 50mM PO4, pH 7), 5°C to 90°C in 0.5°C increments, 60°C/hour, from plot of fraction folded versus temperature. The procedure, abridged: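 Disulfide-bridged two-stranded peptides (air-oxidised overnight at 4°C in 100mM ammonium bicarbonate, pH 8.3) diluted to 0.2 mg/ml in 100mM KCl, 50mM PO4, pH 7 (1 mm cell). Concentration by amino acid analysis. Ellipticity at 222 nm scanned 5°C to 90°C, 0.5°C steps, 60°C/hour. Fraction folded from observed, fully folded and fully unfolded ellipticities. Tm is the 50%-unfolded temperature; ΔTm is taken versus native peptide.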

Data set [3] can be described thus: RP-HPLC temperature profiling of peptide self-association. Conditions: Gemini C18, 100mM NaClO4, 10mM NH4H2PO4, pH 7, 2%B per minute, 5°C - 80°C in 3°C increments, peptide 1.7mg/ml, retention times normalized to 5°C minus random coil control peptide. The procedure, abridged: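 Gradient is 0-100%B over 50 minutes; eluent B is 50/50 H2O/CH3CN with the same salts. Retention time at each temperature minus that at 5°C gives the normalised value. Association parameter = peptide normalised value minus control normalised value; the maximum is reported.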

[4] abbreviates: listed as R101A/L110A/K112A/K118A.

For the substance “Native: native tropomyosin 85-119 coiled-coil sequence with N-terminal Cys-Gly-Gly linker, N-acetylated, C-amidated, disulfide-bridged (Ac-CGGVASLNRRIQLVEEELDRAQERLATALQKLEEAEKA-NH2; also: disulfide-bridged two-stranded dimer (linker Cys); UniProt P09493 85-119, looked up, fragment)”, in data set [1], the “[θ]222 Benign (mean residue ellipticity at 222 nm)” value (shortened to “[θ]222 Benign”) is listed as -36,213 deg cm^2 dmol^-1, the “[θ]222/[θ]208 50% TFE” value amounted to 0.96 deg cm^2 dmol^-1 and the “[θ]222/[θ]208 Benign” value is 1.08 deg cm^2 dmol^-1. Besides, the “[θ]222/[θ]208 Benign” value in data set [1] (listed as native peptide) was “greater than 1 deg cm^2 dmol^-1”. Moreover, in data set [2], the “Tm (temperature at which 50% of the peptide is unfolded)” value turned out to be 52.9 °C. Moreover, in data set [3], the “PA,Max (maximum association parameter, self-association)” value (“PA,Max” for short) is 3.4.

Take “TM2: TM85-119 analog with K118A substitution (VASLNRRIQLVEEELDRAQERLATALQKLEEAEAA; not fully specified; Cys-Gly-Gly linker; UniProt P09493 85-119, looked up, variant K118A)”: in data set [1], the “[θ]222 Benign” value was -30,548 deg cm^2 dmol^-1, the “[θ]222/[θ]208 50% TFE” value was 0.97 deg cm^2 dmol^-1 and the “[θ]222/[θ]208 Benign” value was 1.08 deg cm^2 dmol^-1. For the same substance, in data set [2], the “Tm (temperature at which 50% of the peptide is unfolded)” value came out at 48.7 °C. In data set [3], the “PA,Max” value turned out to be 2.7.

Consider “TM3: TM85-119 analog with K112A/K118A substitutions (VASLNRRIQLVEEELDRAQERLATALQALEEAEAA; not fully specified; Cys-Gly-Gly linker; UniProt P09493 85-119, looked up, variant K112A K118A)”, for which, in data set [1], the “[θ]222 Benign” value is -29,457 deg cm^2 dmol^-1, the “[θ]222/[θ]208 50% TFE” value is on record as 0.97 deg cm^2 dmol^-1 and the “[θ]222/[θ]208 Benign” value was 1.08 deg cm^2 dmol^-1. Besides, in data set [2], the “Tm (temperature at which 50% of the peptide is unfolded)” value came out at 45.3 °C. In addition, the “PA,Max” value in data set [3] was 2.4.

As to “TM4: TM85-119 analog with R101A substitution (VASLNRRIQLVEEELDAAQERLATALQKLEEAEKA; not fully specified; Cys-Gly-Gly linker; UniProt P09493 85-119, looked up, variant R101A)”, in data set [1], the “[θ]222 Benign” value is -34,390 deg cm^2 dmol^-1, the “[θ]222/[θ]208 50% TFE” value is on record as 0.96 deg cm^2 dmol^-1 and the “[θ]222/[θ]208 Benign” value is on record as 1.08 deg cm^2 dmol^-1. For the same substance, the “Tm (temperature at which 50% of the peptide is unfolded)” value in data set [2] worked out at 46.0 °C. In addition, in data set [3], the “PA,Max” value was determined as 1.8.

Consider “TM7: TM85-119 analog with R101A/L110A/K112A/K118A substitutions (VASLNRRIQLVEEELDAAQERLATAAQALEEAEAA; not fully specified; Cys-Gly-Gly linker; UniProt P09493 85-119, looked up, variant R101A L110A K112A K118A)”, for which, in data set [1], the “[θ]222 Benign” value is given as -9,578 deg cm^2 dmol^-1, the “[θ]222/[θ]208 50% TFE” value is on record as 0.97 deg cm^2 dmol^-1 and the “[θ]222/[θ]208 Benign” value was 0.86 deg cm^2 dmol^-1. Besides, in data set [2], the “Tm (temperature at which 50% of the peptide is unfolded)” value is less than 5 °C. The “Tm (temperature at which 50% of the peptide is unfolded)” value in data set [2] (setting [4]) was “less than 5 °C”. In addition, in data set [3], the “PA,Max” value is recorded as 0. For the same substance, in data set [3] (setting [4]), the “PA,Max” value is reported as “zero”.
